This passage reports Relative activity and Km results from ChEMBL document CHEMBL1121850, “Synthesis of peptide analogues of prothrombin precursor sequence 5-9. Substrate specificity of vitamin K dependent carboxylase” (J Med Chem, 1981).

Numbered stars: 1 amine (or outer) side, 2 acyl side, 3 side chain; on linkers, the order of the positions; unused ones are H or OH. Square brackets hold non-standard residues; d marks the D form. Peptide text beside a SMILES is read from it. * marks the point of attachment. ξ: configuration not given here. Pyrrolidin1yl(2S-Ac) = CC(=O)[C@@H]1CCCN1*; ξF = NC(Cc1ccccc1)C(=O)O; X1 = CO[C@H](CC(C)C)N*; Boc = CC(C)(C)OC(=O)*; CO = O=C([*:1])[*:2]; OtBu = CC(C)(C)O* Where only a bound is given, the exact number is not on record here.

One series deals with T1, Vitamin K-dependent gamma-carboxylase (Rattus norvegicus) (UniProt O88496).
T1 sequence (whole entry): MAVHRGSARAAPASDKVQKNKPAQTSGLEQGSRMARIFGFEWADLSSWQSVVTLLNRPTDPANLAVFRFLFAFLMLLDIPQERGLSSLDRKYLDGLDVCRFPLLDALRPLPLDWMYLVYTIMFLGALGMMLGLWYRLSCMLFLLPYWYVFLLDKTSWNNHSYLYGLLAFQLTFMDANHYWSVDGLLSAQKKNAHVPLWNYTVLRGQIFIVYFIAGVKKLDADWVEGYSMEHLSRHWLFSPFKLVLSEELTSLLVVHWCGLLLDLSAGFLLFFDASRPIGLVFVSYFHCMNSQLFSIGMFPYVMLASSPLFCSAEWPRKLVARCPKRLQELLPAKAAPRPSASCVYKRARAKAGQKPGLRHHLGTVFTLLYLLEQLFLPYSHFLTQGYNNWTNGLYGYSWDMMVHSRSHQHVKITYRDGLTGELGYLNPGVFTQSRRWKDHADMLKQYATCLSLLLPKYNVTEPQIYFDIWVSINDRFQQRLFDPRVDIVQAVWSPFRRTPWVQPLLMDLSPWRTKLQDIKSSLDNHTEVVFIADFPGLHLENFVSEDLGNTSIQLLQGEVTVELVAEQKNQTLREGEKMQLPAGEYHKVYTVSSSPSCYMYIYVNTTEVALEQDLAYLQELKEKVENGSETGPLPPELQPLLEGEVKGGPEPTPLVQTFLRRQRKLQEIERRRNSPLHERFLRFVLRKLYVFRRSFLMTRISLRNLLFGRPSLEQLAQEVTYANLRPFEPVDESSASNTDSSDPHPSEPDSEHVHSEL
Nature of the series: Relative activity for […] rat liver vitamin K dependent carboxylase mediated carboxylation of pentapeptide at 1 mM. The class given is functional, tissue-based. The essentials:
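Carboxylase source was Triton-solubilized liver microsomes from vitamin K-deficient rats, pellets KCl-washed. Peptide at 1 mM was incubated with NaH¹⁴CO₃ and vitamin K-H₂ (in ethanol) at 17 °C for 10–20 min. Read-out was ¹⁴CO₂ in TCA-soluble material, with the ethanol-only background subtracted. Activity is given as % of the 1 mM reference pentapeptide on the same preparation; duplicate incubations.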
In the case of `CCC(=O)N[C@@H](Cc1ccccc1)C(=O)N[C@@H](CC(C)C)C(=O)N[C@@H](CCC(=O)O)C(=O)N[C@@H](CCC(=O)O)C(=O)N[C@@H](CC(C)C)C(=O)O` (HELM PEPTIDE1{[CCC(=O)[*:2]].F.L.E.E.L}$$$$V2.0), the Relative activity turned out to be 149%.

For `COC(=O)NC(=O)[C@H](CC(C)C)NC(=O)[C@H](CCCC(=O)O)NC(=O)C(CCCC(=O)O)NC(=O)OC(C)(C)C` (stereo partly drawn), the Relative activity was less than 1%.

Regarding `COC(=O)[C@H](CCC(=O)O)NC(=O)[C@H](C)NC(=O)[C@H](CCC(=O)O)NC(=O)[C@H](CC(C)C)NC(=O)N1CCC[C@H]1C(=O)OC(C)(C)C` ({OtBu-Pro-CO}-LEAE-OMe), the Relative activity turned out to be 19%.

Consider `COC(=O)[C@H](CC(C)C)NC(=O)[C@H](CCC(=O)O)NC(=O)[C@H](CCC(=O)O)NC(=O)CNC(=O)OC(C)(C)C` (HELM PEPTIDE1{[CC(C)(C)OC(=O)[*:2]].G.E.E.L.[CO[*:1]]}$$$$V2.0), for which the Relative activity amounted to 6%.

Consider `COC(=O)NC(=O)[C@H](CC(C)C)NC(=O)[C@H](CCC(=O)O)NC(=O)C(CCSC)NC(=O)CC(C)C` (stereo partly drawn), for which the Relative activity turned out to be 6%.

Consider `COC(=O)[C@@H](CC(C)C)NC(=O)[C@H](CCC(=O)O)NC(=O)[C@H](CCC(=O)O)NC(=O)OC(C)(C)C`, for which the Relative activity was 19%.

On to `COC(=O)[C@@H](CC(C)C)NC(=O)[C@H](CCC(=O)O)NC(=O)[C@H](CCC(=O)O)NC(=O)[C@@H](CC(C)C)NC(=O)OC(C)(C)C`, for which the Relative activity is 19%.

For the molecule `COC(=O)[C@H](CC(C)C)NC(=O)[C@H](CCC(=O)O)NC(=O)[C@H](CCC(=O)O)NC(=O)[C@@H](CC(C)C)NC(=O)OC(C)(C)C`, the Relative activity was 55%.

In the case of `COC(=O)[C@@H](CC(C)C)NC(=O)[C@H](CCC(=O)O)NC(=O)[C@H](CCC(=O)O)NC(=O)[C@H](CC(C)C)NC(=O)OC(C)(C)C`, the Relative activity amounted to 77%.

Regarding `COC(=O)NC(=O)[C@H](CC(C)C)NC(=O)[C@H](CCC(=O)O)NC(=O)C(CCC(=O)O)NC(=O)OC(C)(C)C` (stereo partly drawn), the Relative activity was less than 1%.

In the case of `COC(=O)[C@H](CCC(=O)O)NC(=O)[C@H](C)NC(=O)[C@H](CCC(=O)O)NC(=O)[C@H](CC(C)C)NC(=O)OC(C)(C)C` (HELM PEPTIDE1{[CC(C)(C)OC(=O)[*:2]].L.E.A.E.[CO[*:1]]}$$$$V2.0), the Relative activity was 46%.

Consider `COC(=O)[C@H](CC(C)C)NC(=O)[C@H](CCC(=O)O)NC(=O)[C@@H](CCC(=O)O)NC(=O)[C@H](CC(C)C)NC(=O)[C@H](Cc1ccccc1)NC(=O)OC(C)(C)C`, for which the Relative activity was less than 1%.

`CC(C)(C)OC(=O)N[C@H](CCC(=O)O)C(=O)OCc1ccccc1`: the Relative activity is 5%.

As for `COC(=O)NC(=O)[C@H](CCC(=O)O)NC(=O)[C@H](C)NC(=O)[C@H](CCC(=O)O)NC(=O)OC(C)(C)C`, the Relative activity was 4%.

On to `COC(=O)[C@H](CCC(=O)O)NC(=O)[C@H](C)NC(=O)[C@H](CCC(=O)O)NC(=O)[C@H](CC(C)C)NC(=O)N1CCC[C@H]1C(C)=O` ({Pyrrolidin1yl(2S-Ac)-CO}-LEAE-OMe), for which the Relative activity is 25%.

`COC(=O)[C@H](CC(C)C)NC(=O)[C@H](CCC(=O)O)NC(=O)[C@@H](CCC(=O)O)NC(=O)OC(C)(C)C`: the Relative activity was less than 1%.

For the molecule `COC(=O)[C@H](CC(C)C)NC(=O)[C@H](CCC(=O)O)NC(=O)[C@H](CCC(=O)O)NC(=O)CNC(=O)[C@H](Cc1ccccc1)NC(=O)OC(C)(C)C` (HELM PEPTIDE1{[CC(C)(C)OC(=O)[*:2]].F.G.E.E.L.[CO[*:1]]}$$$$V2.0), the Relative activity was determined as 25%.

With `CC(C)C[C@H](NC(=O)[C@H](CCC(=O)O)NC(=O)[C@H](CC(C)C)NC(=O)[C@H](CCC(=O)O)NC(=O)[C@H](Cc1ccccc1)NC(=O)O)C(=O)O` (HELM PEPTIDE1{[O=C(O)[*:2]].F.E.L.E.L}$$$$V2.0), the Relative activity is less than 1%.

Take `COC(=O)NC(=O)[C@H](CC(C)C)NC(=O)[C@H](CC(=O)O)NC(=O)C(CCC(=O)O)NC(=O)OC(C)(C)C` (stereo partly drawn): the Relative activity worked out at 11%.

`CC(C)C[C@H](NC(=O)[C@H](CO)NC(=O)[C@H](CCC(=O)O)NC(=O)[C@H](CC(C)C)NC(=O)[C@H](C)NC(=O)[C@H](CCC(=O)O)NC(=O)[C@@H](N)Cc1ccccc1)C(=O)O` (H-FEALESL-OH): the Relative activity is 6%.

Turning to `COC(=O)[C@H](CC(C)C)NC(=O)[C@@H](CCC(=O)O)NC(=O)[C@H](CCC(=O)O)NC(=O)[C@H](CC(C)C)NC(=O)[C@H](Cc1ccccc1)NC(=O)OC(C)(C)C`, the Relative activity is less than 1%.

Consider `CC(C)C[C@H](NC(=O)[C@H](CCC(=O)O)NC(=O)[C@@H](CCC(=O)O)NC(=O)[C@H](CC(C)C)NC(=O)[C@@H](N)Cc1ccccc1)C(=O)O`, for which the Relative activity was determined as 100%.

`COC(=O)[C@H](CC(C)C)NC(=O)[C@H](CCC(=O)O)NC(=O)[C@H](CCC(=O)O)NC(=O)OC(C)(C)C`: the Relative activity came out at 107%.

With `CC(C)C[C@H](NC(=O)[C@H](CCC(=O)O)NC(=O)[C@H](CCC(=O)O)NC(=O)[C@@H](N)CC(C)C)C(=O)O` (H-LEEL-OH), the Relative activity is 8%.

For `CC(C)C[C@H](NC(=O)[C@H](CCC(=O)O)NC(=O)[C@H](CCC(=O)O)NC(=O)CNC(=O)[C@@H](N)Cc1ccccc1)C(=O)O` (H-FGEEL-OH), the Relative activity came to 4%.

For the molecule `COC(=O)[C@H](CC(C)C)NC(=O)[C@H](CCC(=O)O)NC(=O)[C@H](CCC(=O)O)NC(=O)[C@H](C)NC(=O)OC(C)(C)C` (HELM PEPTIDE1{[CC(C)(C)OC(=O)[*:2]].A.E.E.L.[CO[*:1]]}$$$$V2.0), the Relative activity is 19%.

With `CC(C)C[C@H](NC(=O)[C@H](CCC(=O)O)NC(=O)[C@H](CCC(=O)O)NC(=O)[C@H](CC(C)C)NC(=O)[C@H](Cc1ccccc1)NC(=O)c1ccccc1)C(=O)O` (HELM PEPTIDE1{[O=C(c1ccccc1)[*:2]].F.L.E.E.L}$$$$V2.0), the Relative activity is 27%.

Regarding `COC(=O)NC(=O)[C@H](CC(C)C)NC(=O)[C@H](CC(=O)O)NC(=O)C(CC(=O)O)NC(=O)OC(C)(C)C` (stereo partly drawn), the Relative activity was less than 1%.

In the case of `CO[C@H](CC(C)C)NC(=O)[C@H](CCC(=O)O)NC(=O)[C@H](CCC(=O)O)NC(=O)[C@H](CC(C)C)NC(=O)OC(C)(C)C`, the Relative activity was found to be 77%.

Take `CO[C@@H](CC(C)C)NC(=O)[C@@H](CCC(=O)O)NC(=O)OC(C)(C)C`: the Relative activity was less than 1%.

Take `CO[C@H](CC(C)C)NC(=O)[C@H](CCC(=O)O)NC(=O)[C@H](CCC(=O)O)NC(=O)[C@H](CC(C)C)NC(=O)C(Cc1ccccc1)NC(=O)OC(C)(C)C` (stereo partly drawn) (Boc-[ξF]LEE-X1): the Relative activity came out at 24%.

For the molecule `COC(=O)[C@H](CC(C)C)NC(=O)[C@@H](CCC(=O)O)NC(=O)[C@@H](CCC(=O)O)NC(=O)[C@H](CC(C)C)NC(=O)[C@H](Cc1ccccc1)NC(=O)OC(C)(C)C`, the Relative activity is less than 1%.

For `COC(=O)NC(=O)[C@H](CC(C)C)NC(=O)[C@H](CCC(=O)O)NC(=O)C(CC(=O)O)NC(=O)OC(C)(C)C` (stereo partly drawn), the Relative activity amounted to 11%.

Consider `CC(C)C[C@H](NC(=O)[C@H](CCC(=O)O)NC(=O)[C@H](CCC(=O)O)NC(=O)[C@H](C)NC(=O)[C@@H](N)Cc1ccccc1)C(=O)O` (H-FAEEL-OH), for which the Relative activity was 72%.

For the molecule `COC(=O)[C@H](CC(C)C)NC(=O)[C@@H](CCC(=O)O)NC(=O)[C@H](CCC(=O)O)NC(=O)OC(C)(C)C`, the Relative activity is less than 1%.

As for `CC(C)(C)OC(=O)N[C@H](CCC(=O)O)C(=O)NCc1ccccc1`, the Relative activity was less than 1%.

On to `COC(=O)[C@H](CC(C)C)NC(=O)[C@@H](CCC(=O)O)NC(=O)[C@@H](CCC(=O)O)NC(=O)OC(C)(C)C`, for which the Relative activity was less than 1%.

Test system in a further series: not listed separately
Nature of the series: Michaelis constant was determined. The class given is ADME.
In the case of `CC(C)C[C@H](NC(=O)[C@H](CCC(=O)O)NC(=O)[C@@H](CCC(=O)O)NC(=O)[C@H](CC(C)C)NC(=O)[C@@H](N)Cc1ccccc1)C(=O)O`, the Km (usually the substrate concentration at which the rate is half of its maximum) is 4 mM.
